Active and inactive are the calls of the source. No cut-off for these calls is given here.
Tests used:
[1] = Plasma protein binding in rat serum by equilibrium dialysis method; type: ADME, cell-free; settings: read-out: PPB (converted)
Outline: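 Protein binding measured by equilibrium dialysis against rat or human serum.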

[2] = Passive permeability of the compound at 5 uM; type: ADME; settings: not told
Plasma = test: Drug level in Sprague-Dawley rat plasma at 10 mg/kg, po; type: ADME, organism-based; design: dose 10 mg/kg, route oral; settings: in vivo
Outline: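 Rats dosed orally at 10 mpk. Plasma, brain and CSF sampled at 2 h and concentrations determined by bioanalysis.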

[3] = Metabolic stability in monkey NADPH-fortified hepatic microsomes assessed as oxidative metabolism; type: ADME, Macaca mulatta, Liver; settings: rhesus monkey
Outline: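 Compound incubated with NADPH-fortified hepatic microsomes from rat, dog, monkey or human. Oxidative metabolism monitored.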

Mus musculus [4] = test: Antiamnesic activity against scopolamine-induced dementia in B6SJL mouse assessed as increase in freezing behavior at 10 mg/kg, ip after 24 hrs; type: functional, organism-based; design: dose 10 mg/kg
Outline: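 Male B6SJL mice, 10 weeks old and naive (n = 12–16/group), were given compound IP in 5% beta-cyclodextrin and/or scopolamine 0.3 mg/kg in 0.9% saline 30 min before training. Training was 2 tone (3 kHz, 85 dB, 30 s)–footshock (0.5 mA, 1 s) pairings 2 min apart. Freezing in the same chamber was video-scored 24 h later.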

Mus musculus [5] = test: Antiamnesic activity against scopolamine-induced dementia in ip dosed B6SJL mouse assessed as increase in freezing behavior at 3 uM plasma concentration; type: functional, organism-based

## N#CC1(c2ccccn2)CCN(Cc2cc(C(=O)O)c(=O)n3ccccc23)CC1 [MSD-M1PAM]
[1]
  fraction unbound: 0.318
[2]
  Papp at 5 µM: 18 ×10⁻⁶ cm/s
Plasma
  concentration: 1480 nM
[3]
  Stability: Stable
Mus musculus [4]
  Activity: Active
Mus musculus [5]
  Activity: Active
